Type in all cases: functional
For experiment [1], the species on record is Rattus norvegicus. In words: Residual insulin release from rat pancreatic islets at a concentration of 50 uM. The gist of the method: (§1)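 Rat pancreatic islets in groups of 10 were preincubated 30 min at 37 °C in bicarbonate salt medium with 2.8 mM glucose and 0.5% dialyzed albumin, gassed with 95% O2/5% CO2. They were then incubated 90 min at 37 °C with 16.7 mM glucose plus test drug. Insulin was measured by radioimmunoassay against a rat insulin standard and reported as % residual release.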

The species entered for experiment [2] is Rattus norvegicus. In words: Percentage of residual contractile response at 500 uM from isolated rat aorta.
Experiment [3] is filed under the species Rattus norvegicus. Briefly: Effective dose concentration by the compound to give 50% relaxation of KCl induced concentration. The method, boiled down:
(§2)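 Endothelium-denuded transverse aortic rings (3-4 mm) from fed Wistar rats (250-300 g), held at 36 ± 1 °C under 95% O2/5% CO2. After 60 min equilibration they were contracted with 30 mM KCl. At the plateau (1-2 g), drug was added cumulatively until maximal relaxation or 1 mM. Isometric tension was recorded. ED50 was read graphically from each curve. Mean ± sem of 3-12 experiments.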

The species entered for experiment [4] is Rattus norvegicus. Briefly: Percentage of residual contractile response in isolated rat aorta; +++ indicates that a maximal vasorelaxant activity was observed at 500 uM.
For experiment [5], the species on record is Rattus norvegicus. In words: Effective dose to give 50% relaxation of the KCl induced contraction. The method, boiled down: as §2
Experiment [6] is filed under the species Rattus norvegicus. In words: Percentage residual insulin release by the compound at 10 uM from rat pancreatic islets. The method, boiled down: as §1
For experiment [7], the species on record is Rattus norvegicus. Briefly: Percentage residual insulin release by the compound at 1 uM from rat pancreatic islets. The gist of the method: as §1
For experiment [8], the species on record is Rattus norvegicus. In words: Percentage residual insulin release by the compound at 1(uM from rat pancreatic islets. Particulars: in the assay text read “10(uM” for “1(uM”. The method, boiled down:
as §1

Experiment [9] is filed under the species Rattus norvegicus. In words: Effective dose to give 50% relaxation of KCl induced concentration. The method, boiled down: as §2

The structures appear in SMILES notation. Active and inactive are the calls of the source. No cut-off for these calls is given here.

`O=S1(=O)N=C(C(F)(F)F)Nc2ccncc21` displayed a Residual insulin secretion in the experiment filed under Rattus norvegicus [1] of 90.4%. Besides, the Residual contractile activity in the experiment filed under Rattus norvegicus [2] was 96%.

With `CC1=NS(=O)(=O)c2cnccc2N1C1CCCCC1`, in the experiment listed under Rattus norvegicus [1], the Residual insulin secretion came to 87.9%. The same compound registered a Residual contractile activity in the experiment filed under Rattus norvegicus [2] of 52%.

For `CC1=NS(=O)(=O)c2cnccc2N1N1CCOCC1`, the Residual insulin secretion in the experiment listed under Rattus norvegicus [1] is 93.5%. The Residual contractile activity in the experiment listed under Rattus norvegicus [2] amounted to 89%.

`CC(C)NC1=NS(=O)(=O)c2cnccc2N1` came in with a Residual insulin secretion in the experiment filed under Rattus norvegicus [1] of 42.6%. For the same compound, the Residual contractile activity in the experiment listed under Rattus norvegicus [2] turned out to be 89%.

In the experiment filed under Rattus norvegicus [1], `CCC1=NS(=O)(=O)c2cnccc2N1` gave a Residual insulin secretion of 90.2%. Moreover, in the experiment filed under Rattus norvegicus [2], the Residual contractile activity amounted to 74%.

With `NC1=NS(=O)(=O)c2cnccc2N1`, in the experiment listed under Rattus norvegicus [2], the Residual contractile activity is reported as 77%.

Regarding `CC1=NS(=O)(=O)c2cnccc2N1C`, in the experiment filed under Rattus norvegicus [1], the Residual insulin secretion was determined as 109%. The Residual contractile activity in the experiment listed under Rattus norvegicus [2] came to 94%.

On to `O=S1(=O)N=CNc2ccncc21`, for which the Residual insulin secretion in the experiment filed under Rattus norvegicus [1] worked out at 99.5%. The Residual contractile activity in the experiment filed under Rattus norvegicus [2] was 94%.

`CC1=NS(=O)(=O)c2cnccc2N1` yielded a Residual insulin secretion in the experiment filed under Rattus norvegicus [1] of 100.4%. In the experiment filed under Rattus norvegicus [2], the Residual contractile activity is reported as 92%.

For `CCCNC1=NS(=O)(=O)c2cnccc2N1`, in the experiment listed under Rattus norvegicus [2], the Residual contractile activity stood at 88%.

Turning to `O=S1(=O)N=C(C2CCCC2)Nc2ccncc21`, the Residual insulin secretion in the experiment filed under Rattus norvegicus [1] was found to be 99.3%. The compound also returned an ED50 in the experiment listed under Rattus norvegicus [3] of 257 µM. Further, the Residual contractile activity entry in the experiment listed under Rattus norvegicus [4] is “maximal vasorelaxant activity was observed at 500 uM”.

Take `O=S1(=O)N=C(NC2CCCC2)Nc2ccncc21`: the Residual insulin secretion in the experiment filed under Rattus norvegicus [1] was found to be 31.6%. Moreover, in the experiment filed under Rattus norvegicus [2], the Residual contractile activity is 60%.

Turning to `CC(C)(C)C1=NS(=O)(=O)c2cnccc2N1`, the Residual insulin secretion in the experiment listed under Rattus norvegicus [1] turned out to be 81.1%. In the experiment listed under Rattus norvegicus [3], this compound had an ED50 of 258 µM. The Residual contractile activity entry in the experiment filed under Rattus norvegicus [4] is “maximal vasorelaxant activity was observed at 500 uM”.

The compound `CC(C)CNC1=NS(=O)(=O)c2cnccc2N1` gave an ED50 in the experiment filed under Rattus norvegicus [5] of 205 µM. Further, the Residual contractile activity result in the experiment filed under Rattus norvegicus [4] is given as “maximal vasorelaxant activity was observed at 500 uM”.

Compound `CC1=Nc2ccc(Cl)cc2S(=O)(=O)N1` [DIAZOXIDE] had an ED50 in the experiment listed under Rattus norvegicus [5] of 21 µM. Further, the Residual contractile activity entry in the experiment listed under Rattus norvegicus [4] is “Active”. In the experiment filed under Rattus norvegicus [6], this compound returned a Residual insulin secretion of 70%.

In the case of `O=S1(=O)NC(C2CCCC2)=Nc2ccc(Cl)cc21`, in the experiment filed under Rattus norvegicus [1], the Residual insulin secretion was found to be 14.1%. In the experiment listed under Rattus norvegicus [3], the ED50 came out at 2.8 µM. Moreover, in the experiment listed under Rattus norvegicus [4], the Residual contractile activity result is listed as “maximal vasorelaxant activity was observed at 500 uM”.

In turn, `CC(C)C(C)NC1=NS(=O)(=O)c2cc(Cl)ccc2N1` (stereo not given) registered an ED50 in the experiment filed under Rattus norvegicus [5] of 32 µM. This compound gave a Residual insulin secretion in the experiment filed under Rattus norvegicus [1] of 11%. Also, the Residual contractile activity result in the experiment listed under Rattus norvegicus [4] was “maximal vasorelaxant activity was observed at 500 uM”.

In the experiment listed under Rattus norvegicus [1], `CC(C)NC1=NS(=O)(=O)c2cnccc2N1C` displayed a Residual insulin secretion of 79.4%. The compound further returned a Residual contractile activity in the experiment filed under Rattus norvegicus [2] of 84%.

For `CCCCN(C)C1=NS(=O)(=O)c2cnccc2N1`, the Residual insulin secretion in the experiment filed under Rattus norvegicus [1] was found to be 76.1%. The same compound returned a Residual contractile activity in the experiment listed under Rattus norvegicus [2] of 47%.

In the experiment listed under Rattus norvegicus [5], `CCC(C)NC1=NS(=O)(=O)c2cc(Cl)ccc2N1` (stereo not given) showed an ED50 of 25 µM. The Residual insulin secretion in the experiment filed under Rattus norvegicus [7] was determined as 85.4%; in the experiment filed under Rattus norvegicus [1], 5.5%; in the experiment filed under Rattus norvegicus [6] it was 19.9%. In the experiment filed under Rattus norvegicus [4], the Residual contractile activity entry is listed as “maximal vasorelaxant activity was observed at 500 uM”.

For the compound `CCCC1=NS(=O)(=O)c2cnccc2N1`, the Residual insulin secretion in the experiment filed under Rattus norvegicus [1] was determined as 85.1%. In addition, in the experiment filed under Rattus norvegicus [2], the Residual contractile activity is listed as 77%.

Turning to `CCC(C)NC1=NS(=O)(=O)c2cnccc2N1` (stereo not given), the Residual insulin secretion is reported as 49% in the experiment listed under Rattus norvegicus [8] and 9.4% in the experiment listed under Rattus norvegicus [1]. In the experiment listed under Rattus norvegicus [2], this compound came in with a Residual contractile activity of 34%.

Take `CCC(C)NC1=NS(=O)(=O)c2cnccc2N1C` (stereo not given): the Residual insulin secretion in the experiment filed under Rattus norvegicus [1] is on record as 81%. Moreover, the Residual contractile activity in the experiment filed under Rattus norvegicus [2] is reported as 61%.

`CC(C)C1=NS(=O)(=O)c2cnccc2N1`: the Residual insulin secretion in the experiment filed under Rattus norvegicus [1] was found to be 79.7%. For the same compound, in the experiment listed under Rattus norvegicus [2], the Residual contractile activity amounted to 71%.

With `CN1CCN(C2=NS(=O)(=O)c3cnccc3N2)CC1`, in the experiment listed under Rattus norvegicus [5], the ED50 turned out to be 125 µM. Also, the Residual insulin secretion in the experiment filed under Rattus norvegicus [1] is 90.6%. For the same compound, in the experiment listed under Rattus norvegicus [4], the Residual contractile activity entry is listed as “maximal vasorelaxant activity was observed at 500 uM”.

In the case of `CCCCNC1=NS(=O)(=O)c2cnccc2N1`, the Residual contractile activity in the experiment listed under Rattus norvegicus [2] is listed as 74%. The compound further yielded a Residual insulin secretion in the experiment listed under Rattus norvegicus [6] of 82%.

In the experiment listed under Rattus norvegicus [1], `CC1=NS(=O)(=O)c2cc(Cl)ccc2N1C` gave a Residual insulin secretion of 83.9%.

`CC(NC1=NS(=O)(=O)c2cc(Cl)ccc2N1)C(C)(C)C` (stereo not given) came in with an ED50 in the experiment listed under Rattus norvegicus [5] of 10 µM. Moreover, the figures for the Residual insulin secretion in the experiment listed under Rattus norvegicus [7], in the experiment listed under Rattus norvegicus [1] and in the experiment listed under Rattus norvegicus [6] were 87.7%, 9.3% and 46.9%, respectively. In the experiment filed under Rattus norvegicus [4], the Residual contractile activity result was “maximal vasorelaxant activity was observed at 500 uM”.

For the compound `O=S1(=O)N=C(NC2CCCCC2)Nc2ccncc21`, the Residual contractile activity in the experiment listed under Rattus norvegicus [2] was 40%.

In turn, `CCNC1=NS(=O)(=O)c2cnccc2N1` displayed a Residual insulin secretion in the experiment listed under Rattus norvegicus [1] of 59.2%. For the same compound, the Residual contractile activity in the experiment listed under Rattus norvegicus [2] was determined as 87%.

`CC1=NS(=O)(=O)c2cnccc2N1N1C2CCCC1CC2`: the Residual insulin secretion in the experiment filed under Rattus norvegicus [1] is recorded as 71.9%. The Residual contractile activity in the experiment listed under Rattus norvegicus [2] worked out at 53%.

As for `CC(NC1=NS(=O)(=O)c2cnccc2N1)C(C)(C)C` (stereo not given), the ED50 in the experiment filed under Rattus norvegicus [5] was determined as 104 µM. In addition, the Residual insulin secretion was 70% in the experiment filed under Rattus norvegicus [7], 10.3% in the experiment listed under Rattus norvegicus [1] and 41% in the experiment listed under Rattus norvegicus [6]. Also, in the experiment filed under Rattus norvegicus [4], the Residual contractile activity entry is listed as “maximal vasorelaxant activity was observed at 500 uM”.

With `CC(C)C(C)NC1=NS(=O)(=O)c2cnccc2N1` (stereo not given), the ED50 in the experiment listed under Rattus norvegicus [5] was determined as 302 µM. Further, the Residual insulin secretion in the experiment filed under Rattus norvegicus [1] is 8.6%. For the same compound, the Residual contractile activity entry in the experiment filed under Rattus norvegicus [4] is “Active”.

As to `CC(C)C(C)NC1=NS(=O)(=O)c2cnccc2N1C` (stereo not given), the Residual insulin secretion in the experiment listed under Rattus norvegicus [1] stood at 95.4%. This compound showed a Residual contractile activity in the experiment filed under Rattus norvegicus [2] of 69%.

On to `O=S1(=O)N=C(NN2CCOCC2)Nc2ccncc21`, for which the Residual insulin secretion in the experiment listed under Rattus norvegicus [1] worked out at 98.8%. The compound further yielded a Residual contractile activity in the experiment listed under Rattus norvegicus [2] of 93%.

`CC(NC1=NS(=O)(=O)c2cnccc2N1C)C(C)(C)C` (stereo not given): the Residual insulin secretion in the experiment filed under Rattus norvegicus [1] was 88.5%. Further, the Residual contractile activity in the experiment filed under Rattus norvegicus [2] is given as 74%.

For `CC1=NS(=O)(=O)c2cnccc2N1C1CCCCCCC1`, in the experiment listed under Rattus norvegicus [1], the Residual insulin secretion turned out to be 90.6%. In the experiment listed under Rattus norvegicus [9], this compound gave an ED50 of 248 µM. Also, the Residual contractile activity result in the experiment listed under Rattus norvegicus [4] is listed as “maximal vasorelaxant activity was observed at 500 uM”.

`CC1=NS(=O)(=O)c2cnccc2N1C(C)C` had a Residual insulin secretion in the experiment listed under Rattus norvegicus [1] of 68.1%. The same compound had a Residual contractile activity in the experiment listed under Rattus norvegicus [2] of 86%.
